Legend:
A549 [1] = assay: Growth inhibitory activity was determined against A549/ATCC cancer cell line of non-small cell lung cancer; format: functional, Homo sapiens
How it was run: (§1)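 NCI 60 human tumour cell line screen run at the National Cancer Institute. Cell growth and viability read with the protein stain sulforhodamine B, which binds basic amino acids of cells left attached after washing. […] MG MID is the mean GI50 calculated over all panels.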

UO-31 = assay: Growth inhibitory activity was determined against UO-31 cancer cell line of renal cancer; format: functional; conditions: Homo sapiens; how it was run: as §1
LOX IMVI = assay: Growth inhibitory activity was determined against LOX IMVI cancer cell line of melanoma; format: functional, Homo sapiens; how it was run: as §1
[2] = molecular target: T1, M-phase inducer phosphatase 1 (Homo sapiens, UniProt P30304); assay: Inhibitory activity tested against cell division cycle 25A (assay using p-nitro phenyl phosphate (pNPP) as substrate)
T1 sequence (P30304 whole entry): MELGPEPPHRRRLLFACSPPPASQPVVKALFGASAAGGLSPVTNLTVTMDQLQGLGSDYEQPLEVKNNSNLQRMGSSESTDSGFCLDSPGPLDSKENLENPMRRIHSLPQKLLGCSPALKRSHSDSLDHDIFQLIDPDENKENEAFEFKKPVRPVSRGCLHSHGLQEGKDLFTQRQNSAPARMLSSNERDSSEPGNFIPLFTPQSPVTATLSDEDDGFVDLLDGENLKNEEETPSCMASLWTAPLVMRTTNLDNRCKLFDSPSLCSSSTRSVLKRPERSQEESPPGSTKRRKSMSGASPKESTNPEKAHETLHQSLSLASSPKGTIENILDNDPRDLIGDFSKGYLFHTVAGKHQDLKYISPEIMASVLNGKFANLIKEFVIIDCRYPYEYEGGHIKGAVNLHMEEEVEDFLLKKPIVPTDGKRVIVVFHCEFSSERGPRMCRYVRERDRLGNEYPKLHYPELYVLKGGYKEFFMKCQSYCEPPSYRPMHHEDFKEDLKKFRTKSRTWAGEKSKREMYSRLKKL

NCI/ADR-RES = assay: Growth inhibitory activity was determined against NCI/ADR-RES cancer cell line of Breast cancer; format: functional, Homo sapiens; how it was run: as §1
786-0 = assay: Growth inhibitory activity was determined against 786-0 cancer cell line of renal cancer; format: functional; conditions: Homo sapiens; how it was run: as §1
T47D = assay: Growth inhibitory activity was determined against T-47D cancer cell line of Breast cancer; format: functional, Homo sapiens; how it was run: as §1
OVCAR-8 = assay: Growth inhibitory activity was determined against OVCAR-8 cancer cell line of Ovarian cancer; format: functional; conditions: Homo sapiens; how it was run: as §1
PC-3 [3] = assay: Growth inhibitory activity was determined against PC-3 cancer cell line of Prostate cancer; format: functional; conditions: Homo sapiens; how it was run: as §1
A549 [4] = assay: Inhibitory activity against A549 human adenocarcinoma; format: functional, cell-based
How it was run: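 Soft agar clonogenic assay of anchorage-independent growth, using HT-29 colon and A549 lung adenocarcinoma cells. The value is the compound concentration that cut colony number to 50% of control.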

SF-268 = assay: Growth inhibitory activity was determined against SF-268 cancer cell line of CNS cancer; format: functional; conditions: Homo sapiens; how it was run: as §1
BT-549 (Homo sapiens) = assay: Growth inhibitory activity was determined against BT-549 cancer cell line of Breast cancer
SF-539 = assay: Growth inhibitory activity was determined against SF-539 cancer cell line of CNS cancer; format: functional; conditions: Homo sapiens; how it was run: as §1
HT-29 = assay: Growth inhibitory activity was determined against HT-29 cancer cell line colon cancer; format: functional, Homo sapiens; how it was run: as §1
[5] = molecular target: T2, Receptor-type tyrosine-protein phosphatase C (Homo sapiens, UniProt P08575); assay: Inhibitory activity tested against Human CD45 Phosphatase (assay using p-nitrophenyl phosphate (pNPP) as substrate)
T2 sequence (P08575 whole entry): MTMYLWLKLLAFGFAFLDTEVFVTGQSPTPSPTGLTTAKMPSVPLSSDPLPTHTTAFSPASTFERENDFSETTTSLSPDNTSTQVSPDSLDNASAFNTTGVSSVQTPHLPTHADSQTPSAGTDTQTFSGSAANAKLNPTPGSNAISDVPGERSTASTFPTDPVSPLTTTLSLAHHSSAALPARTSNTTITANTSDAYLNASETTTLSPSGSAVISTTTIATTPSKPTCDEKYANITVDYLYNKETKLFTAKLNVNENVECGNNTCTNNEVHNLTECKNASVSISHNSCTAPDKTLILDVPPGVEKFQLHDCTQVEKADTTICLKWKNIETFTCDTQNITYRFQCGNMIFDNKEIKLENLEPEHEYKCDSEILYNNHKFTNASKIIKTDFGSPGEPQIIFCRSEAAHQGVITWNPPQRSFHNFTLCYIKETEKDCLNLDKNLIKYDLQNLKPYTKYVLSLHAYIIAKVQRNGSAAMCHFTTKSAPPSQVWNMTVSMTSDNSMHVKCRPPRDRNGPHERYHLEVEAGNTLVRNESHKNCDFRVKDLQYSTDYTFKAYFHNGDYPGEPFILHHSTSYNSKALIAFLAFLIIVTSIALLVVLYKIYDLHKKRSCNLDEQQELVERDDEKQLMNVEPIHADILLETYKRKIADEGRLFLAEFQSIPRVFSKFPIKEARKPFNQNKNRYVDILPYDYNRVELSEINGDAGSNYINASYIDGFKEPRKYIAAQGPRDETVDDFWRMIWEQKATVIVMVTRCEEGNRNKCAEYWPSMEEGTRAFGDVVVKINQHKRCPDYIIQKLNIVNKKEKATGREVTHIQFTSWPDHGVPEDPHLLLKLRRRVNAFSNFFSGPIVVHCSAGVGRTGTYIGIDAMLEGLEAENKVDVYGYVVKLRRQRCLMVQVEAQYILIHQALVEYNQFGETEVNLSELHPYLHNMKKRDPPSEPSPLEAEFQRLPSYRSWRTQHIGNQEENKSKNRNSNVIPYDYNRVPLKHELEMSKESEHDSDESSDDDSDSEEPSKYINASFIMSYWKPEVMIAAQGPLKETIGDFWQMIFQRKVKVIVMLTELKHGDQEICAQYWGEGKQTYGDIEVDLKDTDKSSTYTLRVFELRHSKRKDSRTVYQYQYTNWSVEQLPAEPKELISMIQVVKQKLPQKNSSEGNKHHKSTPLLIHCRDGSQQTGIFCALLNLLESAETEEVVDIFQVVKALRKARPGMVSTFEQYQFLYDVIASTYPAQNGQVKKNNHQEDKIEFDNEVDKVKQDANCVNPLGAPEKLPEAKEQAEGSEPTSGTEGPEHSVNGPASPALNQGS

OVCAR-3 = assay: Growth inhibitory activity was determined against OVCAR-3 cancer cell line of Ovarian cancer; format: functional; conditions: Homo sapiens; how it was run: as §1
SN12C = assay: Growth inhibitory activity was determined against SN12C cancer cell line of renal cancer; format: functional; conditions: Homo sapiens; how it was run: as §1
COLO 205 = assay: Growth inhibitory activity was determined against COLO 205 cancer cell line colon cancer; format: functional, Homo sapiens; how it was run: as §1
U-251 = assay: Growth inhibitory activity was determined against U-251 cancer cell line of CNS cancer; format: functional; conditions: Homo sapiens; how it was run: as §1
NCI-H23 = assay: Growth inhibitory activity was determined against NCI-H23 cancer cell line of non-small cell lung cancer; format: functional, Homo sapiens; how it was run: as §1
NCI-H522 = assay: Growth inhibitory activity was determined against NCI-H522 cancer cell line of non-small cell lung cancer; format: functional; conditions: Homo sapiens; how it was run: as §1
[6] = molecular target: T1, M-phase inducer phosphatase 1; assay: Inhibitory activity tested against cell division cycle 25A (assay using fluorescein diphosphate (FDP) as substrate)
How it was run: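 Recombinant human GST-Cdc25A fusion protein, each batch calibrated so that FDP was dephosphorylated linearly over 20 min. Fluorescein diphosphate was the substrate. Reactions ran 15 min at 25 °C in the dark and were stopped with sodium orthovanadate. IC50 came from at least two independent runs, each in triplicate.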

SK-MEL-5 = assay: Growth inhibitory activity was determined against SK-MEL-5 cancer cell line of melanoma; format: functional, Homo sapiens; how it was run: as §1
[7] = molecular target: Receptor-type tyrosine-protein phosphatase C, CD45 (Homo sapiens) (UniProt P08575); assay: Inhibitory activity tested against human CD45 (receptor-type tyrosine-protein phosphatase C)
PC-3 [8] = assay: Growth inhibitory activity PC-3 cancer cell line of Prostate cancer; format: functional; conditions: Homo sapiens; how it was run: as §1
HCC 2998 = assay: Growth inhibitory activity was determined against HCC2998 cancer cell line colon cancer; format: functional, Homo sapiens; how it was run: as §1
[9] = molecular target: T1, M-phase inducer phosphatase 1; assay: Inhibitory activity tested against cell division cycle 25A (assay using p-nitrophenyl phosphate (pNPP) as substrate)
[10] = substrate: C=C(CCCCC#N)[C@H]1CC[C@]2(C)[C@@H]([C@H](C)CCCC(C)C)CC[C@H]2[C@@H]1CC(=O)O; conditions: 2.5 uM
[11] = substrate: C=C(CCCCC#N)[C@H]1CC[C@]2(C)[C@@H]([C@H](C)CCCC(C)C)CC[C@H]2[C@@H]1CC(=O)O
[12] = substrate: C=C(CCCCC#N)[C@H]1CC[C@]2(C)[C@@H]([C@H](C)CCCC(C)C)CC[C@H]2[C@@H]1CC(=O)O; conditions: 1.25 uM
[13] = substrate: C=C(CCCCC#N)[C@H]1CC[C@]2(C)[C@@H]([C@H](C)CCCC(C)C)CC[C@H]2[C@@H]1CC(=O)O; conditions: 0.625 uM
[14] = substrate: C=C(CCCCC#N)[C@H]1CC[C@]2(C)[C@@H]([C@H](C)CCCC(C)C)CC[C@H]2[C@@H]1CC(=O)O; remark: listed apart in the source
[15] = substrate: C=C(CCCCC#N)[C@H]1CC[C@]2(C)[C@@H]([C@H](C)CCCC(C)C)CC[C@H]2[C@@H]1CC(=O)O; remark: listed apart in the source
[16] = substrate: C=C(CCCCC#N)[C@H]1CC[C@]2(C)[C@@H]([C@H](C)CCCC(C)C)CC[C@H]2[C@@H]1CC(=O)O; conditions: 5 uM
[17] = substrate: C=C(CCCCC#N)[C@H]1CC[C@]2(C)[C@@H]([C@H](C)CCCC(C)C)CC[C@H]2[C@@H]1CC(=O)O; remark: listed apart in the source

Molecule: CC(C)CCCC(C)[C@H]1CC[C@H]2[C@@H]3CC(=O)O[C@](C)(CC/C=C\C#N)[C@H]3CC[C@]12C (stereo partly drawn)
- GI50 (A549 [1]; Homo sapiens, A549): 15 µM
- GI50 (UO-31): 0.39 µM
- GI50 (LOX IMVI; Homo sapiens, LOX IMVI): 5.15 µM
- IC50 [2]: > 100 µM
- GI50 (NCI/ADR-RES; Homo sapiens, NCI/ADR-RES): > 25 µM
- GI50 (786-0): 7.54 µM
- GI50 (T47D; Homo sapiens, T47D): 8.35 µM
- GI50 (OVCAR-8): 8.72 µM
- GI50 (PC-3 [3]): 9.73 µM
- IC50 (A549 [4]): 7.2 µM
- GI50 (SF-268): 3.19 µM
- GI50 (BT-549 (Homo sapiens); Homo sapiens, BT-549): > 25 µM
- GI50 (SF-539): > 25 µM
- GI50 (HT-29; Homo sapiens, HT-29): 4.85 µM
- IC50 [5]: > 100 µM
- GI50 (OVCAR-3): 13.3 µM
- GI50 (SN12C): 5.08 µM
- GI50 (COLO 205; Homo sapiens, COLO 205): 8.49 µM
- GI50 (U-251): 9.49 µM
- GI50 (NCI-H23; Homo sapiens, NCI-H23): 14.8 µM
- GI50 (NCI-H522): 0.89 µM
- IC50 [6]: 29 µM
- GI50 (SK-MEL-5; Homo sapiens, SK-MEL-5): 4.57 µM

Molecule: CC(C)CCCC(C)[C@H]1CC[C@H]2[C@H](CC(=O)O)[C@@H](C(C)CCCCC#N)CC[C@]12C (stereo in doubt; 22)
- GI50 (A549 [1]): 4.35 µM
- GI50 (UO-31): 8.74 µM
- IC50 [7]: 8.6 µM
- GI50 (LOX IMVI): 4.69 µM
- GI50 (PC-3 [8]): 6.88 µM
- GI50 (NCI/ADR-RES): 8.2 µM
- GI50 (786-0): 7.18 µM
- GI50 (T47D): 9.27 µM
- GI50 (OVCAR-8): 8.02 µM
- GI50 (HCC 2998): 4.77 µM
- GI50 (BT-549 (Homo sapiens)): 6.2 µM
- GI50 (SF-539): 5.01 µM
- GI50 (HT-29): 5.18 µM
- IC50 [5]: 8.6 µM
- GI50 (OVCAR-3): 5.19 µM
- GI50 (SN12C): 6.46 µM
- GI50 (COLO 205): 5.55 µM
- GI50 (U-251): 4.35 µM
- GI50 (NCI-H23): 5.85 µM
- IC50 [6]: 1.9 µM
- GI50 (SK-MEL-5): 7.71 µM

Molecule: CC1=CC[C@H]2C(C)(C)CCC[C@]2(C)[C@H]1C(C)[C@H](OS(=O)(=O)O)[C@H](C)CCCc1ccoc1 (stereo partly drawn)
- IC50 [9]: 7.8 µM

B1: M-phase inducer phosphatase 1 (Homo sapiens), P30304 (protein)
chain: T1 sequence (P30304 whole entry)
- Vmax [10]: 3070
- Km [11]: 33.6 µM
- Vmax [12]: 4260
- Vmax [13]: 4610
- Km [14]: 23.1 µM
- Km [15]: 37.4 µM
- Vmax [16]: 632
- Km [17]: 32.3 µM

From ChEMBL document CHEMBL1134845, “Syntheses and biological activities of a novel group of steroidal derived inhibitors for human Cdc25A protein phosphatase” (J Med Chem, 2001)
